# The source made the active and inactive calls. The rule behind the calls is not given here.
# Columns and labels:
# [1] = system: Mus musculus; assay: Acid-insoluble DNA incorporation in mouse Mecca lymphosarcoma ascite tumor allografted in AKD2F1 mouse assessed per mg of DNA at 2.6 umol, ip after 4 hrs by scintillation counting analysis; assay type: functional
# Procedure, shortened: (§1)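 Female AKD2F1 mice (groups of 3) bearing 4-day Mecca lymphosarcoma ascites tumors; 2.6 μmol [35S]nucleoside ip, repeated after 2 h; peritoneal cells washed out 2 h later. Acid-insoluble nucleic acid extracted in 10% NaCl at 100 °C, RNA removed by alkali; DNA digested with DNase I then phosphodiesterase I at 37 °C; paper chromatography, spots counted by scintillation.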
# [2] = species on record: Mus musculus; assay: Acid-insoluble DNA incorporation in mouse Mecca lymphosarcoma ascite tumor allografted in AKD2F1 mouse assessed as detection of [35S] in nucleoside at 2.6 umol after 4 hrs by scintillation counting analysis; assay type: functional; procedure, shortened: as §1
# [3] = species on record: Mus musculus; assay: Acid-insoluble DNA incorporation in mouse Mecca lymphosarcoma ascite tumor allografted in AKD2F1 mouse assessed as detection of [35S] in nucleotide at 2.6 umol after 4 hrs by scintillation counting analysis; assay type: functional; procedure, shortened: as §1
# [4] = species on record: Mus musculus; assay: Acid-soluble DNA incorporation in mouse Mecca lymphosarcoma ascite tumor allografted in AKD2F1 mouse assessed as detection of [35S] in nucleoside per mg of DNA at 2.6 umol after 4 hrs by scintillation counting analysis; assay type: functional
# Procedure, shortened: (§2)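 Same mouse dosing as the DNA study: 2.6 μmol [35S]nucleoside ip twice, 2 h apart, to AKD2F1 mice carrying Mecca lymphosarcoma ascites; cells harvested 2 h after the second dose. Acid-soluble fraction chromatographed on paper in 5% KH2PO4 with mercaptoethanol; nucleoside and nucleotide spots scintillation-counted, expressed per mg DNA.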
# [5] = species on record: Mus musculus; assay: Acid-soluble DNA incorporation in mouse Mecca lymphosarcoma ascite tumor allografted in AKD2F1 mouse assessed as detection of [35S] in nucleotide per mg of DNA at 2.6 umol after 4 hrs by scintillation counting analysis; assay type: functional; procedure, shortened: as §2
# [6] = species on record: Mus musculus; assay: Acid-soluble DNA incorporation in mouse Mecca lymphosarcoma ascite tumor allografted in AKD2F1 mouse assessed as wheat germ 3'-nucleotidase-mediated nucleotide hydrolysis at 2.6 umol after 1 hr; assay type: functional; parameters: scale not given: the % may be the effect or the level left
# Procedure, shortened: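 Acid-soluble fraction from mice dosed ip with 2.6 μmol [35S]nucleoside twice, 2 h apart. Aliquot treated with nucleotidase-free phosphodiesterase (pH 8.6, 1 h, 37 °C), then wheat germ 3'-nucleotidase (4 units, pH 5, 1 h, 37 °C); separated by paper chromatography and counted.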
# [7] = species on record: Mus musculus; assay: Acid-soluble DNA incorporation in mouse Mecca lymphosarcoma ascite tumor allografted in AKD2F1 mouse assessed as snake venome 5'-nucleotidase-mediated nucleotide hydrolysis at 2.6 umol after 2 hrs; assay type: functional; parameters: scale not given: the % may be the effect or the level left
# Procedure, shortened: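 Female AKD2F1 mice bearing 4-day Mecca lymphosarcoma ascites were used in groups of three. Aliquots of the acid-soluble fraction were digested with crude Crotalus adamanteus venom (phosphodiesterase plus 5'-nucleotidase) for 2 h at 37 °C.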
# [8] = Stability in RPMI 1640 assessed as formation of thioguanine after 24 hrs in presence of 10% dialyzed horse serum; assay type: physicochemical
# Procedure, shortened: (§3)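 Nucleosides incubated without cells in RPMI 1640 containing 10% fetal calf serum or 10% dialyzed horse serum, 20 min or 24 h; cleavage to thioguanine monitored.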
# [9] = Stability in RPMI 1640 after 24 hrs in presence of 10% fetal calf serum; assay type: physicochemical; conditions: cattle; procedure, shortened: as §3
# [10] = Stability in RPMI 1640 after 20 mins in presence of 10% fetal calf serum; assay type: physicochemical; conditions: cattle; procedure, shortened: as §3
# [11] = system: WIL2; assay: Stability in human WIL2 cells assessed as formation of thioguanine; assay type: ADME, cell-based
# Procedure, shortened: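 WI-L2 cells incubated with labeled nucleoside; [35S]thioguanine formed was measured.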
# [12] = system: WIL2; assay: Antiproliferative activity against human WIL2 cells assessed as decrease in cell number at 100 to 300 uM measured every 24 hrs by electronic particle counting analysis in presence of 10% dialyzed horse serum; assay type: functional, cell-based
# Procedure, shortened: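 WI-L2 cells in RPMI 1640 + 10% dialyzed horse serum with penicillin/streptomycin; log-phase cells (2×10^5/mL) mixed 1:1 with double-strength drug medium at several concentrations, duplicate cultures, counted every 24 h by electronic particle counter.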
SMILES,Activity [1] [nmol],Activity [2] [%],Activity [3] [%],Activity [4] [nmol],Activity [5] [nmol],Activity [6] [%],Activity [7] [%],Stability [8],Stability [9],Stability [10],Stability [11],Activity [12]
Nc1nc2c(ncn2[C@@H]2C[C@H](O)[C@@H](CO)O2)c(=S)[nH]1,0.84,60,40,10.4,6.4,2,95.7,Stable,Unstable,Stable,Stable,Active
Nc1nc2c(ncn2[C@H]2C[C@H](CO)[C@@H](CO)O2)c(=S)[nH]1,2.36,90,10,29.1,30.3,0,94.8,Stable,Unstable,Stable,Stable,–
Nc1nc2c(ncn2[C@@H]2C[C@H](CO)[C@@H](CO)O2)c(=S)[nH]1,2.42,91,9,15.6,29.8,0,95.2,Stable,Unstable,Stable,Stable,Active

# Source: ChEMBL document CHEMBL3228020, “Improved antitumor effects in 3'-branched homologues of 2'-deoxythioguanosine. Synthesis and evaluation of thioguanine nucleosides of 2,3-dideoxy-3-(hydroxymethyl)-D-erythro-pentofuranose” (J Med Chem, 1979)
